Results: ChEMBL document CHEMBL3580633, “Benzoxaborole antimalarial agents. Part 4. Discovery of potent 6-(2-(alkoxycarbonyl)pyrazinyl-5-oxy)-1,3-dihydro-1-hydroxy-2,1-benzoxaboroles” (J Med Chem, 2015)

Columns and labels:
Plasmodium berghei [1] = assay: Antiplasmodial activity against Plasmodium berghei infected in Swiss Webster mouse assessed as mouse survival at 33 mg/kg, po dosed once daily for 4 consecutive days beginning 1 hr after initial infection and measured on day 13 post infection by Giemsa staining method; format: functional
Method in brief: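 Female Swiss Webster mice (about 20 g) were infected ip with 6 × 10^6 P. berghei-infected erythrocytes from a donor mouse. They were dosed by oral gavage once daily for 4 days, starting 1 h post-infection, in PEG 300/propylene glycol/water (55/25/20 by weight). Parasitemia was read daily on Giemsa smears from day 4, and mice were euthanized above 50% parasitemia. Percent survival was tracked to 21 days.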

Mus musculus [2] = assay: Cmax in CD1 mouse assessed as 5-(1-hydroxy-1,3-dihydrobenzo[c][1,2]oxaborol-6-yloxy)pyrazine-2-carboxylic acid level at 5 mg/kg, po by HPLC coupled to tandem mass spectrometry; format: ADME, organism-based; parameters: dose 5 mg/kg, route oral; conditions: in vivo
Method in brief: (§1)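 The parent ester was given to adult female CD-1 mice at 5 mg/kg, iv or by oral gavage, in PEG 400/dimethylacetamide/water (45/10/45, pH 5.8). Blood was sampled, and the acid formed from the ester in vivo was quantified by HPLC-tandem MS to derive its PK parameters.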

Mus musculus [3] = assay: AUC (0 to infinity) in CD1 mouse assessed as 5-(1-hydroxy-1,3-dihydrobenzo[c][1,2]oxaborol-6-yloxy)pyrazine-2-carboxylic acid level at 5 mg/kg, iv by HPLC coupled to tandem mass spectrometry; format: ADME, organism-based; parameters: dose 5 mg/kg, route intravenous, time infinity; conditions: in vivo; method in brief: as §1
Mus musculus [4] = assay: Oral bioavailability in CD1 mouse assessed as 5-(1-hydroxy-1,3-dihydrobenzo[c][1,2]oxaborol-6-yloxy)pyrazine-2-carboxylic acid level at 5 mg/kg by HPLC coupled to tandem mass spectrometry; format: ADME, organism-based; conditions: in vivo; method in brief: as §1
Plasmodium berghei [5] = assay: Antiplasmodial activity against Plasmodium berghei infected in Swiss Webster mouse assessed as mouse survival at 3 mg/kg, po dosed once daily for 4 consecutive days beginning 1 hr after initial infection and measured on day 10 post infection by Giemsa staining method; format: functional
Method in brief: (§2)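 Female Swiss Webster mice (about 20 g) infected ip with 6 × 10^6 P. berghei-infected erythrocytes. Oral gavage once daily for 4 days, starting 1 h after infection. Vehicle PEG300/propylene glycol/water (55/25/20 by weight). Giemsa-smear parasitemia counted daily from day 4. Mice euthanised above 50% parasitemia. Survival followed to day 21, 5 mice per dose, chloroquine 30 mg/kg as reference.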

Plasmodium berghei [6] = assay: Antiplasmodial activity against Plasmodium berghei infected in Swiss Webster mouse assessed as mouse survival at 100 mg/kg, po dosed once daily for 4 consecutive days beginning 1 hr after initial infection and measured on day 20 post infection by Giemsa staining method; format: functional; method in brief: as §2
Plasmodium berghei [7] = assay: Antiplasmodial activity against Plasmodium berghei infected in Swiss Webster mouse assessed as mouse survival at 3 mg/kg, po dosed once daily for 4 consecutive days beginning 1 hr after initial infection and measured on day 12 post infection by Giemsa staining method; format: functional; method in brief: as §2
Plasmodium berghei [8] = assay: Antiplasmodial activity against Plasmodium berghei infected in Swiss Webster mouse assessed as mouse survival at 100 mg/kg, po dosed once daily for 4 consecutive days beginning 1 hr after initial infection and measured on day 16 to 19 post infection by Giemsa staining method; format: functional; method in brief: as §2
Plasmodium falciparum = assay: Antimalarial activity against chloroquine-sensitive Plasmodium falciparum 3D7 cultured in human erythrocytes incubated for 72 hrs by [3H]-hypoxanthine incorporation assay; format: functional, organism-based
[9] = Terminal half life in CD1 mouse at 30 mg/kg, po by HPLC coupled to tandem mass spectrometry; format: ADME, organism-based; conditions: in vivo, read-out: beta t1/2 (converted)
Method in brief: (§3)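 Adult female CD-1 mice were dosed 10 mg/kg by iv injection or 30 mg/kg by oral gavage, with the compound in 100% saline. Blood samples were collected and drug content was measured by HPLC-tandem MS.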

[10] = Clearance in CD1 mouse at 10 mg/kg, iv by HPLC coupled to tandem mass spectrometry; format: ADME, organism-based; conditions: in vivo; method in brief: as §3
Plasmodium berghei [11] = assay: Antiplasmodial activity against Plasmodium berghei infected in Swiss Webster mouse assessed as mouse survival at 200 mg/kg, po dosed once daily for 4 consecutive days beginning 1 hr after initial infection and measured on day 8 post infection by Giemsa staining method; format: functional; method in brief: as §2
[12] = Stability in mouse liver microsomes assessed as compound remaining at 1 uM incubated for 1 hr in absence of NADPH by LC/MS/MS method; format: ADME
Method in brief: (§4)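 Compound at 1 μM final (from a 1 mg/mL DMSO stock) was incubated with mouse or human liver microsomes (0.5 mg/mL protein) in 100 mM potassium phosphate, pH 7.4, at 37 °C with shaking, with or without 1 mM NADPH. Samples were taken over 0–120 min and tested in duplicate. Reactions were quenched with cold acetonitrile plus internal standard and analyzed by LC/MS/MS.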

Liver microsome = assay: Stability in human liver microsomes assessed as compound remaining at 1 uM incubated for 1 hr in absence of NADPH by LC/MS/MS method; format: ADME; method in brief: as §4

`COC(=O)c1cnc(Oc2ccc3c(c2)B(O)OC3)cn1` showed a survival at 33 mg/kg (Plasmodium berghei [1]) of 0%, a Cmax (Mus musculus [2]) of 920 ng/mL and an AUC (Mus musculus [3]) of 990 ng·h/mL. For the same compound, the F (Mus musculus [4]) was 29%, the survival at 3 mg/kg (Plasmodium berghei [5]) was 40% and the survival at 100 mg/kg (Plasmodium berghei [6]) was 0%. For the same compound, the survival at 3 mg/kg (Plasmodium berghei [7]) was 0% and the survival at 100 mg/kg (Plasmodium berghei [8]) was 20%.

`O=C(O)c1cnc(Oc2ccc3c(c2)B(O)OC3)cn1` showed an IC50 (Plasmodium falciparum) of 300 nM, a half-life [9] of 13.8 min and a clearance [10] of 38.8 mL/min/kg.

With `NC(=O)c1cnc(Oc2ccc3c(c2)B(O)OC3)cn1` the survival at 200 mg/kg (Plasmodium berghei [11]) was 100%, the Stability [12] was 100% and the Stability (Liver microsome) was 100%.
